Assay results published in ChEMBL document CHEMBL1240373, “Glycerol monolaurate inhibits Candida and Gardnerella vaginalis in vitro and in vivo but not Lactobacillus” (Antimicrob Agents Chemother, 2010).
Active and inactive are the calls of the source.

What was measured:
Candida parapsilosis = assay: Antifungal activity against Candida parapsilosis assessed as => 3-log drop in number of fungal CFU/ml at 500 ug/ml after 4 to 8 hrs; type: functional, organism-based
How it was run: (§1)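 Candida species (C. albicans SC5314 and clinical isolates, C. glabrata, C. kefyr, C. parapsilosis, C. tropicalis, C. krusei) grown 24 h at 37°C with 200 rpm shaking in 25 ml Todd Hewitt broth with GML at 0, 50, 100 or 500 μg/ml. CFU were counted at time points by serial dilution and plating. Fungicidal was defined as a ≥3-log CFU/ml drop.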

Gardnerella vaginalis [1] = assay: Antibacterial activity against Gardnerella vaginalis-mediated vaginal infection in woman assessed as effect on vaginal pH at 5% treated via intravaginal gels every 12 hrs for 2 days measured post application; type: functional, organism-based; details: Vagina
How it was run: (§2)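 Women self-applied vaginal gels containing 0, 0.5 or 5% GML in a warming-gel vehicle every 12 h for 2 days. Vaginal pH was measured at visit 1 (before the first dose) and visit 2, and the two visits were compared.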

Candida [2] = assay: Antifungal activity against Candida-mediated vaginal infection in woman at 0.5% treated via intravaginal gels every 12 hrs for 2 days measured post application; type: functional, organism-based; details: Vagina
How it was run: (§3)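 Double-blind randomized study. Women self-applied intravaginal gel (warming-gel vehicle) with 0, 0.5 or 5% GML every 12 h for 2 days. Swabs were taken before and just after the first dose and 12 h after the last dose, placed in 1 ml Todd Hewitt broth, serially diluted and plated on chocolate agar (37°C, 7% CO2, up to 3 days). Organisms were identified by colony features as CFU/ml secretions, visit 1 vs visit 2. Detection limit 10^2 CFU/ml.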

Gardnerella vaginalis [3] = assay: Antibacterial activity against Gardnerella vaginalis-mediated vaginal infection in woman at 0.5% treated via intravaginal gels every 12 hrs for 2 days measured post application; type: functional, organism-based; details: Vagina; how it was run: as §3
Pichia kudriavzevii = assay: Antifungal activity against Candida krusei assessed as => 3-log drop in number of fungal CFU/ml at 500 ug/ml after 4 to 8 hrs; type: functional, organism-based; how it was run: as §1
Gardnerella vaginalis [4] = assay: Antibacterial activity against Gardnerella vaginalis-mediated vaginal infection in woman at 5% treated via intravaginal gels every 12 hrs for 2 days measured post application; type: functional, organism-based; details: Vagina; how it was run: as §3
Homo sapiens [5] = species: Homo sapiens; assay: Toxicity in woman with Gardnerella vaginalis-mediated vaginal infection assessed as adverse events at 5% treated via intravaginal gels every 12 hrs for 2 days measured post application; type: organism-based, Vagina; details: in vivo, other
Lactobacillus [6] = assay: Antibacterial activity against Lactobacillus-mediated vaginal infection in woman assessed as effect on vaginal pH at 5% treated via intravaginal gels every 12 hrs for 2 days measured post application; type: functional; details: Vagina; how it was run: as §2
Candida tropicalis = assay: Antifungal activity against Candida tropicalis assessed as => 3-log drop in number of fungal CFU/ml at 500 ug/ml after 4 to 8 hrs; type: functional, organism-based; how it was run: as §1
Candida albicans [7] = assay: Antifungal activity against Candida albicans SC5314 clinical isolate at 100 ug/ml after 24 hrs; type: functional, organism-based; how it was run: as §1
Candida [8] = assay: Antifungal activity against Candida-mediated vaginal infection in woman assessed as effect on vaginal pH at 5% treated via intravaginal gels every 12 hrs for 2 days measured post application; type: functional, organism-based; details: Vagina; how it was run: as §2
Gardnerella vaginalis [9] = assay: Antibacterial activity against Gardnerella vaginalis-mediated vaginal infection in woman assessed as effect on vaginal pH at 0.5% treated via intravaginal gels every 12 hrs for 2 days measured post application; type: functional, organism-based; details: Vagina; how it was run: as §2
Lactobacillus [10] = assay: Antibacterial activity against Lactobacillus-mediated vaginal infection in woman at 5% treated via intravaginal gels every 12 hrs for 2 days measured post application; type: functional; details: Vagina; how it was run: as §3
Kluyveromyces marxianus = assay: Antifungal activity against Candida pseudotropicalis kefyr assessed as => 3-log drop in number of fungal CFU/ml at 100 ug/ml after 4 to 8 hrs; type: functional, organism-based; how it was run: as §1
Gardnerella vaginalis [11] = assay: Antibacterial activity against Gardnerella vaginalis assessed as => 3-log drop in number of fungal CFU/ml at 1 to 10 ug/ml after 24 hrs; type: functional, organism-based
Nakaseomyces glabratus = assay: Antifungal activity against Candida glabrata assessed as => 3-log drop in number of fungal CFU/ml at 500 ug/ml after 4 to 8 hrs; type: functional, organism-based; how it was run: as §1
Candida [12] = assay: Antifungal activity against Candida-mediated vaginal infection in woman at 5% treated via intravaginal gels every 12 hrs for 2 days measured post application; type: functional, organism-based; details: Vagina; how it was run: as §3
Candida albicans [13] = assay: Antifungal activity against Candida albicans SC5314 assessed as => 3-log drop in number of fungal CFU/ml at 100 ug/ml after 4 to 8 hrs; type: functional, organism-based; how it was run: as §1
Homo sapiens [14] = species: Homo sapiens; assay: Toxicity in woman with vaginal infection assessed as adverse events at 5% treated via intravaginal gels every 12 hrs for 2 days measured post application; details: in vivo, other
Lactobacillus [15] = assay: Antibacterial activity against Lactobacillus-mediated vaginal infection in woman assessed as effect on vaginal pH at 0.5% treated via intravaginal gels every 12 hrs for 2 days measured post application; type: functional; details: Vagina; how it was run: as §2
Homo sapiens [16] = species: Homo sapiens; assay: Toxicity in woman with Candida-mediated vaginal infection assessed as adverse events at 5% treated via intravaginal gels every 12 hrs for 2 days measured post application; type: organism-based, Vagina; details: in vivo, other
Lactobacillus [17] = assay: Antibacterial activity against Lactobacillus-mediated vaginal infection in woman at 0.5% treated via intravaginal gels every 12 hrs for 2 days measured post application; type: functional; details: Vagina; how it was run: as §3
Candida [18] = assay: Antifungal activity against Candida-mediated vaginal infection in woman assessed as effect on vaginal pH at 0.5% treated via intravaginal gels every 12 hrs for 2 days measured post application; type: functional, organism-based; details: Vagina; how it was run: as §2

## CCCCCCCCCCCC(=O)OCC(O)CO (stereo not drawn) [GLYCEROL MONOLAURATE]
Candida parapsilosis
  Activity: Active
Gardnerella vaginalis [1]
  Activity: inactive
Candida [2]
  Activity: Active
Gardnerella vaginalis [3]
  Activity: Active
Pichia kudriavzevii
  Activity: Active
Gardnerella vaginalis [4]
  Activity: Active
Homo sapiens [5]
  Activity: Non-toxic
Lactobacillus [6]
  Activity: inactive
Candida tropicalis
  Activity: Active
Candida albicans [7]
  Activity: Active
Candida [8]
  Activity: inactive
Gardnerella vaginalis [9]
  Activity: inactive
Lactobacillus [10]
  Activity: inactive
Kluyveromyces marxianus
  Activity: Active
Gardnerella vaginalis [11]
  Activity: Active
Nakaseomyces glabratus
  Activity: Active
Candida [12]
  Activity: Active
Candida albicans [13]
  Activity: Active
Homo sapiens [14]
  Activity: Non-toxic
Lactobacillus [15]
  Activity: inactive
Homo sapiens [16]
  Activity: Non-toxic
Lactobacillus [17]
  Activity: inactive
Candida [18]
  Activity: inactive
